{
  "source": "ChEMBL document CHEMBL4002604",
  "about": "“Evaluation of biological properties of 3,3',4,4'-benzophenonetetracarboxylic dianhydride derivatives and their ability to inhibit hexokinase activity” (2017)",
  "format_in_all_cases": "functional",
  "key": {"P19 [1]": {"tested_on": "P19", "experiment": "Cytotoxicity against differentiated mouse P19 cells assessed as mitochondrial superoxide anion level at 1 uM after 72 hrs by MitoSox dye based fluorescence assay relative to control", "summary_of_the_method": "(§1)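 Undifferentiated (P19SCs) or differentiated (P19dCs) P19 cells incubated 24 or 72 h with 1 or 100 µM. Mitochondrial membrane potential and mitochondrial superoxide levels measured and expressed relative to untreated control. Means ± SD from 4 independent measurements, at least 4 repeats each. Significance at p<0.05.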"}, "P19 [2]": {"tested_on": "P19", "experiment": "Cytotoxicity against undifferentiated mouse P19 cells assessed as mitochondrial superoxide anion level at 1 uM after 72 hrs by MitoSox dye based fluorescence assay relative to control", "summary_of_the_method": "as §1"}, "P19 [3]": {"tested_on": "P19", "experiment": "Cytotoxicity against differentiated mouse P19 cells assessed as mitochondrial superoxide anion level at 100 uM after 72 hrs by MitoSox dye based fluorescence assay relative to control", "summary_of_the_method": "as §1"}, "P19 [4]": {"tested_on": "P19", "experiment": "Cytotoxicity against undifferentiated mouse P19 cells assessed as cell mass at 1 to 100 uM after 24 hrs by SRB assay relative to control", "summary_of_the_method": "(§2)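 Cell mass by SRB assay in P19 cells (CRL-1825), either undifferentiated (P19SCs) or differentiated (P19dCs). Cells exposed to 1, 10 or 100 µM for 24, 48 or 72 h. Values expressed relative to untreated control. Means ± SD from at least 4 independent measurements, 6 repeats each. Significance vs control at p<0.05.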"}, "P19 [5]": {"tested_on": "P19", "experiment": "Cytotoxicity against differentiated mouse P19 cells assessed as cell mass at 1 to 100 uM after 48 hrs by SRB assay relative to control", "summary_of_the_method": "as §2"}, "P19 [6]": {"tested_on": "P19", "experiment": "Cytotoxicity against undifferentiated mouse P19 cells assessed as mitochondrial membrane potential at 100 uM after 24 hrs by TMRF dye based fluorescence assay relative to control", "summary_of_the_method": "as §1"}, "P19 [7]": {"tested_on": "P19", "experiment": "Cytotoxicity against differentiated mouse P19 cells assessed as metabolic activity at 1 to 100 uM after 48 hrs by resazurin assay relative to control", "summary_of_the_method": "(§3)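 Metabolic activity by resazurin reduction in undifferentiated (P19SCs) or differentiated (P19dCs) P19 cells. Exposure to 1, 10 or 100 µM for 24, 48 or 72 h. Read-out relative to untreated control. Significance vs control at p<0.05.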"}, "P19 [8]": {"tested_on": "P19", "experiment": "Cytotoxicity against differentiated mouse P19 cells assessed as metabolic activity at 1 to 100 uM after 24 hrs by resazurin assay relative to control", "summary_of_the_method": "as §3"}, "P19 [9]": {"tested_on": "P19", "experiment": "Cytotoxicity against undifferentiated mouse P19 cells assessed as metabolic activity at 1 to 100 uM after 48 hrs by resazurin assay relative to control", "summary_of_the_method": "as §3"}, "P19 [10]": {"tested_on": "P19", "experiment": "Cytotoxicity against undifferentiated mouse P19 cells assessed as mitochondrial superoxide anion level at 100 uM after 24 hrs by MitoSox dye based fluorescence assay relative to control", "summary_of_the_method": "as §1"}},
  "data": [
    {"molecule": "O=C(c1ccc2c(c1)C(=O)N(c1cccc(O)c1)C2=O)c1ccc2c(c1)C(=O)N(c1cccc(O)c1)C2=O", "values": [
      {"measurement": "Activity", "setting": "P19 [1]", "result": 105.3, "unit": "%"},
      {"measurement": "Activity", "setting": "P19 [2]", "result": 106, "unit": "%"},
      {"measurement": "Activity", "setting": "P19 [3]", "result": 149.1, "unit": "%"},
      {"measurement": "Activity", "setting": "P19 [4]", "result": 103.3, "unit": "%"},
      {"measurement": "Activity", "setting": "P19 [5]", "result": 102.2, "unit": "%"},
      {"measurement": "Activity", "setting": "P19 [6]", "result": 91, "unit": "%"},
      {"measurement": "Activity", "setting": "P19 [7]", "result": 97.5, "unit": "%"},
      {"measurement": "Activity", "setting": "P19 [8]", "result": 100, "unit": "%"},
      {"measurement": "Activity", "setting": "P19 [9]", "result": 76.5, "unit": "%"},
      {"measurement": "Activity", "setting": "P19 [10]", "result": 55.1, "unit": "%"}
    ]}
  ]
}
